Measurements as given in ChEMBL document CHEMBL1136923, “Highly potent, orally available anti-inflammatory broad-spectrum chemokine inhibitors” (J Med Chem, 2009).
Each block holds one molecule with its values, some of them ahead of it.

Tests used:
[1] = molecular target: C-C chemokine receptor type 2 (Homo sapiens) (UniProt P41597); test: Antagonist activity at CCR2 in human THP1 cells assessed as inhibition of CCL2-induced chemotaxis after 2 hrs by microtiter format trans-well migration assay; type: functional, cell-based; conditions: THP-1
Summary of the method: (§1)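 Microtiter trans-well migration assay in Gey's balanced salt solution with 1 mg/mL endotoxin-free BSA, no fetal calf serum. Migration ran 2 h at 37 °C. Compounds dissolved in DMSO and added to both top and bottom compartments, final DMSO 1%.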

[2] = molecular target: C-C chemokine receptor type 2 (Homo sapiens) (UniProt P41597); test: Antagonist activity at CCR2 in human THP1 cells assessed as inhibition of CCL2-induced chemotaxis at 1000 nM after 2 hrs by microtiter format trans-well migration assay; type: functional, cell-based; conditions: THP-1; summary of the method: as §1
[3] = molecular target: C-C chemokine receptor type 2 (Homo sapiens) (UniProt P41597); test: Antagonist activity at CCR2 in human THP1 cells assessed as inhibition of CCL2-induced chemotaxis at 100 nM after 2 hrs by microtiter format trans-well migration assay; type: functional, cell-based; conditions: THP-1; summary of the method: as §1
[4] = molecular target: C-C chemokine receptor type 2 (Homo sapiens) (UniProt P41597); test: Antagonist activity at CCR2 in human THP1 cells assessed as inhibition of CCL2-induced chemotaxis at 10 nM after 2 hrs by microtiter format trans-well migration assay; type: functional, cell-based; conditions: THP-1; summary of the method: as §1
[5] = molecular target: C-C chemokine receptor type 2 (Homo sapiens) (UniProt P41597); test: Antagonist activity at CCR2 in human THP1 cells assessed as inhibition of CCL2-induced chemotaxis at 1 nM after 2 hrs by microtiter format trans-well migration assay; type: functional, cell-based; conditions: THP-1; summary of the method: as §1
[6] = molecular target: C-C chemokine receptor type 2 (Homo sapiens) (UniProt P41597); test: Antagonist activity at CCR2 in human THP1 cells assessed as inhibition of CCL2-induced chemotaxis at 0.1 nM after 2 hrs by microtiter format trans-well migration assay; type: functional, cell-based; conditions: THP-1; summary of the method: as §1
Mus musculus [7] = test: Antiinflammatory activity in sc dosed mouse assessed as inhibition of LPS-induced TNFalpha upregulation measured 2 hrs after LPS challenge; type: functional
Mus musculus [8] = test: Antiinflammatory activity in sc dosed mouse assessed as inhibition of LPS-induced TNFalpha upregulation measured 2 hrs after LPS challenge relative to control; type: functional
Summary of the method: (§2)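 Murine sublethal LPS endotoxemia screen. LPS is injected intraperitoneally and serum TNF-α is measured 2 h later as the end point. Compound is given subcutaneously or orally in a vehicle of 0.6% DMSO plus 1% carboxymethylcellulose (final concentrations) in sterile water. Values are % relative to control.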

Mus musculus [9] = test: Antiinflammatory activity in po dosed mouse assessed as inhibition of LPS-induced TNFalpha upregulation measured 2 hrs after LPS challenge; type: functional
Mus musculus [10] = test: Antiinflammatory activity in po dosed mouse assessed as inhibition of LPS-induced TNFalpha upregulation measured 2 hrs after LPS challenge relative to control; type: functional; summary of the method: as §2
Mus musculus [11] = test: Antiinflammatory activity in mouse assessed as inhibition of LPS-induced TNFalpha upregulation at 0.0016 ug, sc measured 2 hrs after LPS challenge; type: functional
Summary of the method: (§3)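 Murine sublethal endotoxemia: LPS given intraperitoneally, with serum TNF-α measured 2 h after the LPS injection as the end point. Compound was given subcutaneously or orally. Vehicle was 0.6% DMSO and 1% carboxymethylcellulose (final concentrations) in sterile water. Effect is reported as % relative to control.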

Mus musculus [12] = test: Antiinflammatory activity in mouse assessed as inhibition of LPS-induced TNFalpha upregulation at 0.0066 ug, sc measured 2 hrs after LPS challenge; type: functional; summary of the method: as §3
Mus musculus [13] = test: Antiinflammatory activity in mouse assessed as inhibition of LPS-induced TNFalpha upregulation at 0.016 ug, sc measured 2 hrs after LPS challenge; type: functional; summary of the method: as §3
Mus musculus [14] = test: Antiinflammatory activity in mouse assessed as inhibition of LPS-induced TNFalpha upregulation at 0.00016 mg, sc measured 2 hrs after LPS challenge; type: functional
Summary of the method: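 Murine sublethal endotoxemia: LPS given intraperitoneally, serum TNF-α measured 2 h after LPS injection. Compound vehicle 0.6% DMSO plus 1% carboxymethylcellulose (final concentrations) in sterile water.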

Mus musculus [15] = test: Antiinflammatory activity in mouse assessed as inhibition of LPS-induced TNFalpha upregulation at 0.0016 mg, sc measured 2 hrs after LPS challenge; type: functional; summary of the method: as §3
Mus musculus [16] = test: Antiinflammatory activity in mouse assessed as inhibition of LPS-induced TNFalpha upregulation at 0.016 mg, sc measured 2 hrs after LPS challenge; type: functional; summary of the method: as §3
Mus musculus [17] = test: Antiinflammatory activity in mouse assessed as inhibition of LPS-induced TNFalpha upregulation at 540 pg, po measured 2 hrs after LPS challenge; type: functional; summary of the method: as §2
Mus musculus [18] = test: Antiinflammatory activity in mouse assessed as inhibition of LPS-induced TNFalpha upregulation at 0.0027 ug, po measured 2 hrs after LPS challenge; type: functional; summary of the method: as §3
Mus musculus [19] = test: Antiinflammatory activity in mouse assessed as inhibition of LPS-induced TNFalpha upregulation at 0.0186 ug, po measured 2 hrs after LPS challenge; type: functional; summary of the method: as §3
Mus musculus [20] = test: Antiinflammatory activity in mouse assessed as inhibition of LPS-induced TNFalpha upregulation at 0.068 ug, po measured 2 hrs after LPS challenge; type: functional; summary of the method: as §3
Mus musculus [21] = test: Antiinflammatory activity in mouse assessed as inhibition of LPS-induced TNFalpha upregulation at 0.75 ug, po measured 2 hrs after LPS challenge; type: functional; summary of the method: as §3
Mus musculus [22] = test: Antiinflammatory activity in mouse assessed as inhibition of LPS-induced TNFalpha upregulation at 0.0186 mg, po measured 2 hrs after LPS challenge; type: functional; summary of the method: as §3
[23] = Half life in Sprague-Dawley rat at 1 mg/kg, iv administered as single dose; type: ADME, organism-based; parameters: dose 1 mg/kg, route intravenous; conditions: in vivo
Summary of the method: (§4)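 Male Sprague-Dawley rats, three per compound, receive a single intravenous dose in 5% DMSO in 0.9% saline. Food and water are given ad libitum. Plasma is taken at 5, 15, 30, 60, 120, 180, 240 and 480 min. Drug is measured by LC/MS/MS after extraction with 0.1% formic acid in acetonitrile. The curve is back-extrapolated to time zero assuming an initial volume of 0.26 L/kg.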

[24] = Clearance in Sprague-Dawley rat at 1 mg/kg, iv administered as single dose; type: ADME, organism-based; parameters: dose 1 mg/kg, route intravenous; conditions: in vivo; summary of the method: as §4
[25] = Volume of distribution at steady state in Sprague-Dawley rat at 1 mg/kg, iv administered as single dose; type: ADME, organism-based; parameters: dose 1 mg/kg, route intravenous; conditions: in vivo, read-out: Vdss; summary of the method: as §4
[26] = AUC (0 to t) in Sprague-Dawley rat at 1 mg/kg, iv administered as single dose; type: ADME, organism-based, Plasma; parameters: dose 1 mg/kg, route intravenous; conditions: Sprague-Dawley, plasma
Summary of the method: (§5)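 Male Sprague-Dawley rats, three per compound per route, single dose. IV vehicle 5% DMSO in 0.9% saline; oral gavage vehicle 1% carboxymethylcellulose in 0.9% saline; fed ad libitum. Plasma taken 5–480 min post-dose, extracted with 0.1% formic acid in acetonitrile, quantified by LC/MS/MS (positive mode). AUC(0–t) by linear/log trapezoidal rule; IV curve back-extrapolated assuming initial volume 0.26 L/kg.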

[27] = Fractional bioavailability in Sprague-Dawley rat at 3 mg/kg, po administered as single dose; type: ADME, organism-based; conditions: in vivo
Summary of the method: (§6)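 Male Sprague-Dawley rats, three per compound, receive a single oral dose by gavage in 1% carboxymethylcellulose in 0.9% saline, with food and water ad libitum. Plasma is sampled from 5 to 480 min and drug is quantified by positive-mode LC/MS/MS after acetonitrile/formic acid extraction. The lower limit of quantitation is about 2 ng/mL. Exposure is AUC(0→t) by the linear/log trapezoidal rule, and F is oral fractional bioavailability.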

[28] = Cmax in Sprague-Dawley rat at 3 mg/kg, po administered as single dose; type: ADME, organism-based; parameters: dose 3 mg/kg, route oral; conditions: in vivo; summary of the method: as §6
[29] = AUC (0 to t) in Sprague-Dawley rat at 3 mg/kg, po administered as single dose; type: ADME, organism-based; parameters: dose 3 mg/kg, route oral; conditions: plasma; summary of the method: as §5
Rattus norvegicus = test: Plasma concentration in Sprague-Dawley rat at 3 mg/kg, po administered as single dose; type: ADME, organism-based; parameters: dose 3 mg/kg, route oral; conditions: in vivo; summary of the method: as §6

Chain of C-C chemokine receptor type 2 (Homo sapiens) (P41597 whole entry, looked up): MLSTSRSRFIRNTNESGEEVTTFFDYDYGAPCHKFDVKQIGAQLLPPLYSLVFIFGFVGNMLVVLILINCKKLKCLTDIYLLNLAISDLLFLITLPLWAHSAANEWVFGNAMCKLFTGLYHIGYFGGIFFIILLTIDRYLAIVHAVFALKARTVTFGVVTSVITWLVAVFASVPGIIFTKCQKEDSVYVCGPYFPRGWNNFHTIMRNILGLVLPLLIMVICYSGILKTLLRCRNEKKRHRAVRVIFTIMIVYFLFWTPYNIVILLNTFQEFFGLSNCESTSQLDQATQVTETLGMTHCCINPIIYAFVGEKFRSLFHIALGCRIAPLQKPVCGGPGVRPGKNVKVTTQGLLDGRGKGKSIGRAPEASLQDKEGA

Structure (SMILES): CCCCCC12CCC(C(=O)N[C@H]3CCCCNC3=O)(CC1)CC2
ED50 [1]: 7 nM

Structure (SMILES): CC1(C(=O)N[C@H]2CCCCNC2=O)CCCCC1
ED50 [1]: 0.09 nM | inhibition [2]: 100% | inhibition [3]: 99% | inhibition [4]: 100% | inhibition [5]: 98% | inhibition [6]: 38% | ED50 (Mus musculus [7]): 0.33 µg/kg | inhibition (INH) (Mus musculus [8]): 90% | ED50 (Mus musculus [9]): 0.33 µg/kg | inhibition (INH) (Mus musculus [10]): 90% | inhibition (INH) (Mus musculus [11]): 11% | inhibition (INH) (Mus musculus [12]): 52% | inhibition (INH) (Mus musculus [13]): 71% | inhibition (INH) (Mus musculus [14]): 74% | inhibition (INH) (Mus musculus [15]): 73% | inhibition (INH) (Mus musculus [16]): 88% | inhibition (INH) (Mus musculus [17]): -1% | inhibition (INH) (Mus musculus [18]): 14% | inhibition (INH) (Mus musculus [19]): 64% | inhibition (INH) (Mus musculus [20]): 64% | inhibition (INH) (Mus musculus [21]): 70% | inhibition (INH) (Mus musculus [22]): 90% | half-life [23]: 11 min | clearance [24]: 55 mL/min/kg | Vd [25]: 0.6 L/kg | AUC(0-t) [26]: 48.3 ng·h/mL | bioavailability [27]: 5% | Cmax [28]: 3 ng/mL | AUC(0-t) [29]: 7.17 ng·h/mL | Cp (Rattus norvegicus): < 2 ng/mL

Structure (SMILES): CCCC(C)(C)C(=O)N[C@H]1CCCCNC1=O
ED50 [1]: 0.5 nM

The next lines start with the values.

ED50 [1]: 10 nM
Structure (SMILES): CCCCCCCCC/C=C(\C)C(=O)N[C@H]1CCCCNC1=O

ED50 [1]: 3 nM
Structure (SMILES): CCCCCCCCCCC(C)C(=O)N[C@H]1CCCCNC1=O (mixture of isomers; form 2)
